From PMC3109609 (Journal of medicinal chemistry, 2010)
Where “and” joins values, the source holds several entries; their conditions need not be identical. Identical values can stand only once.

What was measured:
[1] = assay type: physicochemical
Method in brief: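 Reverse-phase HPLC retention time gave log k (capacity factor). A calibration line of log k against known logP was built from reference compounds and used to convert each test compound's log k to logP.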

[2] = target: human ΔF508-CFTR (Homo sapiens, UniProt P13569, DEL508-508); test: ΔF508-CFTR corrector activity assay; assay type: cell-based; conditions: concentration-dependent increase in I− influx in FRT ΔF508-CFTR cells

Row | chromatographic logP [1] | logP difference versus bithiazole 1 (lower) ([1]; 14h compared with bithiazole CF corrector 1) | ΔF508-CFTR corrector activity (in words) [2] | SMILES
1 | 4.1 | 1.2 log units and ~ 1.2 log units | – | COc1ccc(Cl)cc1Cn1nc(-c2sc(NC(=O)C(C)(C)C)nc2C)cc1C(=O)N1CCOCC1 [14h, N-(5-(1-(5-chloro-2-methoxybenzyl)-5-(morpholine-4-carbonyl)-1H-pyrazol-3-yl)-4-methylthiazol-2-yl)pivalamide]
2 | – | – | relatively low activity | COc1ccc(NC(=O)c2cc(-c3sc(NC(=O)C(C)(C)C)nc3C)n(-c3ccc(Br)cc3)n2)cc1 [11d, 1-(4-Bromophenyl)-N-(4-methoxyphenyl)-5-(4-methyl-2-pivalamidothiazol-5-yl)-1H-pyrazole-3-carboxamide]
3 | > 5 | – | – | COc1ccc(Cl)cc1Nc1nc(-c2sc(NC(=O)C(C)(C)C)nc2C)cs1 [compound 1, reference compound]
4 | 3.5 | – | retains corrector activity | COc1ccc(Cl)cc1Cn1nc(-c2sc(NC(=O)C(C)(C)C)nc2C)cc1C(=O)NCCO [14j, 1-(5-chloro-2-methoxybenzyl)-N-(2-hydroxyethyl)-3-(4-methyl-2-pivalamidothiazol-5-yl)-1H-pyrazole-5-carboxamide]
